eIF4H FP inh: inhibitors of RNA binding by human eIF4H. eIF4H fluorescence polarization binding assay. inhibition, % at 35 µM. hit rate 0.94% among 290,000;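 also: calls also rest on retests at 20 µM and on dose response follow-up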
IMP-1 inhibitor: inhibitors of Pseudomonas aeruginosa IMP-1 metallo-beta-lactamase; purified IMP-1, nitrocefin hydrolysis, epi-absorbance fluorescence; inhibition, % at 5.6 µM; hit rate 0.45% among 290,000;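 active = inhibition above the mean plus 3 SD of all compounds in the same screening run, cut at about 4.5% in these data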
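System: purified IMP-1; amount: IMP-1 0.2 nM before substrate addition; compound: single dose, 5.6 µM; times: 25 °C, 15 min preincubation, 25 min reaction; signal: Epi-absorbance via hydrolysed-nitrocefin quenching of white-plate fluorescence, 480/530 nm, EDTA stop; benchmarks: DMSO with and without IMP-1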
VIM-2 inh: blocks Pseudomonas aeruginosa VIM-2 metallo-beta-lactamase; hit rate 0.89% among 290,000; purified VIM-2, nitrocefin hydrolysis, epi-absorbance fluorescence; inhibition, % at 5.6 µM;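 active = inhibition above the mean of all tested compounds plus 3 SD, cutoff set per screening run, cut at about 7.5% in these data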;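 also: red hydrolysis product quenches plate fluorescence so inhibitors raise well fluorescence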
PABP polyA inh: blocks human PABP binding to poly(A) RNA | fluorescence polarization | calls only at 35 µM | hit rate 1% among 290,000;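 also: calls also rest on retests at 20 µM and on dose response follow-up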
MLLE-PAM2 inh: blocks PAM2 peptide binding to the PABP1 MLLE domain. P11940. GST-MLLE / FITC-PAM2 fluorescence polarization. inhibition, % at 20 µM. hit rate 0.36% among 360,000; in the data active = inhibition above about 35%, passing the limit was not always enough
Each line names hits and unclear results; the compound was inactive in the other large screens. The list is not random: actives were taken first. Their share in the collection is about 2.2%. Unless noted, no rule for the calls is given here.

CC(C)(C)C(=O)Nc1ccc(S(=O)(=O)N2CCC(c3nc4ccccc4[nH]3)CC2)cc1	none (no result: eIF4H FP inh, IMP-1 inhibitor, VIM-2 inh, PABP polyA inh)
Cc1ccc2oc(=O)c3cc(C(=O)NCCCN4CCCC(C)C4)sc3c2c1 (stereo not drawn)	VIM-2 inh 11
Cc1ccc(Cl)c2c(N=Nc3ccccc3)c(O)[nH]c12	eIF4H FP inh inconclusive, IMP-1 inhibitor 4.6, PABP polyA inh inconclusive
CCCC1OC23CCCCC2C(C#N)(C(=N)O3)C1(C#N)C#N (stereo not drawn)	eIF4H FP inh inconclusive, PABP polyA inh inconclusive, MLLE-PAM2 inh 57.9
Cc1cccc(NC(=O)CSc2nc3nc4c(cc3c(=O)n2-c2ccccc2)CCCC4)c1	none
COC(=O)c1cc(OC)c(OC)cc1NC(=O)CN1C(=O)c2ccccc2C1=O	none
CCOC(=O)C(=CNc1ccc(S(N)(=O)=O)cc1)C(=O)OCC	none
O=C(CSc1nc2ccccc2o1)c1cc2ccccc2oc1=O	MLLE-PAM2 inh 38
Cc1ccc2nc(Nc3ccc(F)cc3)c3nncn3c2c1	IMP-1 inhibitor 7.6
CCOc1cc(Br)cc(C(c2c(C(=O)O)[nH]c3ccccc23)c2c(C(=O)O)[nH]c3ccccc23)c1O	none
CC(C)(C)OC(=O)NNC1CC(=O)N(c2ccccc2F)C1=O (stereo not drawn)	none
CN(CC(=O)N(C)CC(=O)Nc1c(Cl)cccc1Cl)Cc1ccccc1F	none (no result: eIF4H FP inh, IMP-1 inhibitor, VIM-2 inh, PABP polyA inh)
CC(Sc1nc2ccc(C(=O)c3ccccc3)cc2[nH]1)C(=O)O (stereo not drawn)	none
O=C(COC(=O)/C=C/c1ccco1)NCc1ccccc1Cl	none
CCCSCCCNC(=O)Cn1nc(CC)n2c(cc3c(OC)cccc32)c1=O	IMP-1 inhibitor 9.1
COc1cccc(NC(=O)Nc2nnc(N3C(C)CCCC3C)s2)c1 (stereo not drawn)	none
O=C(CSCC(=O)N1CCCCC1)Nc1nc(-c2ccccc2)c(-c2ccccc2)s1	eIF4H FP inh 80, PABP polyA inh active
Cc1cc(C)c(NC(=O)CN(C)C(=O)c2ccc(OCc3ccccc3)cc2)c(C)c1	none (no result: eIF4H FP inh, IMP-1 inhibitor, VIM-2 inh, PABP polyA inh)
COC(=O)C1CCN(C2=C(NS(=O)(=O)c3ccc(Cl)cc3)C(=O)c3ccccc3C2=O)CC1	VIM-2 inh 8.4
CCOc1ccccc1NC(=O)CCNS(=O)(=O)c1ccc(NC(C)=O)cc1	none
Cc1c(Cl)c([N+](=O)[O-])nn1CCCC(=O)O	eIF4H FP inh active
O=C(CC(Sc1ccccc1)c1cccs1)c1ccco1 (stereo not drawn)	MLLE-PAM2 inh 37
CN(C)S(=O)(=O)c1ccc(C(=O)NC(=O)CSc2ccccc2)cc1	none
COCCn1c(SCC(=O)c2c(N)n(C)c(=O)n(C)c2=O)nc2ccccc21	eIF4H FP inh 3.0, PABP polyA inh active
O=C(NC1CCN(c2ncccn2)CC1)c1c(F)cccc1F	none
COC(=O)C1=C(Nc2ccccc2NC(=O)CCCC(=O)O)CSC1	IMP-1 inhibitor 4.5
O=C(O)C1Nc2ccc(Br)cc2C2C=CCC12 (stereo not drawn)	eIF4H FP inh 105, PABP polyA inh active
CCCCNC(=O)CN1C(=O)c2cccc(N)c2C1=O	eIF4H FP inh 84.9, PABP polyA inh active, MLLE-PAM2 inh 39.5
COC(=O)CSc1nc(N)c(C#N)c(-c2ccco2)c1C#N	none
CSc1scc2c1-c1nc(SCC(=O)C(C)(C)C)ncc1CC2	IMP-1 inhibitor 9.8
CCOC(=O)C(CSCC(=O)c1ccc(Cl)cc1Cl)NC(=O)OC(C)(C)C (stereo not drawn)	MLLE-PAM2 inh 49
O=c1[nH]c(C(Cl)Cl)nc2sc3c(c12)CCN(Cc1ccccc1)C3	eIF4H FP inh 78, IMP-1 inhibitor 11, PABP polyA inh active
CCNC(=O)OCCC12CC3CC(CC(C3)C1)C2	PABP polyA inh active
Cn1c(SCC(=O)O)nc2ccccc2c1=O	VIM-2 inh 11
O=C(c1ccc([N+](=O)[O-])cc1)N(Cc1ccccc1)c1ccccn1	none
CCOC(=O)C1CCCCN1Cc1ccc(-c2ccccc2)cc1 (stereo not drawn)	none
O=C(CSc1nccc(=O)[nH]1)N1CCCc2ccccc21	MLLE-PAM2 inh 38
COc1cc(C2C3=C(Nc4nc(N)[nH]c(=O)c42)c2ccccc2C3=O)ccc1O (stereo not drawn)	eIF4H FP inh 93, PABP polyA inh active
O=C(N/N=C/c1cccc(F)c1)c1cc(-c2ccco2)nc2ccccc12	eIF4H FP inh 84, PABP polyA inh active
Cc1ccc2cc(C#N)c(N3CCCN(C(=O)C4CCCO4)CC3)nc2c1C (stereo not drawn)	eIF4H FP inh 94, PABP polyA inh active
COc1ccc(NC(=S)NC(C)Cc2cccs2)cc1 (stereo not drawn)	eIF4H FP inh 107.8, PABP polyA inh active
CCC(C)[C@@H](N)C(=O)N/N=C/c1ccc2ncccc2c1 (stereo partly drawn)	VIM-2 inh 7.8
CC1CCC(C(C)C)C(OCC(O)C[N+]2(C)CCCCC2)C1 (stereo not drawn)	PABP polyA inh active
CCOc1ccc2nc(SCC(=O)NCc3ccccc3OC)[nH]c2c1	none
CCOC(=O)c1c(NC(C)=O)sc2c(OCCN(CC)CC)c(Br)ccc12	none
Cc1cc(C(=O)CSc2nc(N)cc(N)n2)c(C)n1CC1CCCO1 (stereo not drawn)	none (no result: eIF4H FP inh, IMP-1 inhibitor, VIM-2 inh, PABP polyA inh)
O=C(Nc1ccccc1N1CCOCC1)c1cccnc1Cl	IMP-1 inhibitor 47.2
Cc1cc(Nc2ccc(F)cc2F)n2nc(C)nc2n1	none
O=C(CSc1nnc2c(n1)[nH]c1ccccc12)NCc1ccco1	MLLE-PAM2 inh 43
S=C(Nc1ccc2c(c1)OCO2)Nc1ccc2c(c1)OCO2	eIF4H FP inh 112, PABP polyA inh active
COc1ccncc1-c1ccccc1C1=CC(=O)CC(C)(C)C1=O	none (no result: eIF4H FP inh, IMP-1 inhibitor, VIM-2 inh, PABP polyA inh)
Cc1ccc(-n2c(SCC(=O)N3CCCCC3)nc(O)c(Cc3ccccc3)c2=O)cc1	IMP-1 inhibitor 9.3 (no result: eIF4H FP inh, PABP polyA inh)
CSc1nnc(-c2ccco2)c(-c2ccco2)n1	eIF4H FP inh 97, PABP polyA inh active
Cc1ccc2c(c1)-c1c(ssc1=S)C(C)(C)N2C(=O)c1ccco1	MLLE-PAM2 inh 48
O=C(NC1CCS(=O)(=O)C1)/C(=C\c1ccc(F)cc1)NC(=O)c1ccccc1 (stereo not drawn)	none
CCOC(=O)CN1C(=O)S/C(=C\c2ccc(-c3ccc(C(=O)O)c(Cl)c3)o2)C1=O	eIF4H FP inh 52.1, PABP polyA inh active
COC(=O)c1cc2c(C)c(C)c3ccccn3c-2c1C(=O)OC	MLLE-PAM2 inh 60
Oc1ccc(/C=N/N2CCOCC2)c(O)c1O	eIF4H FP inh 98, PABP polyA inh active
Cc1ccnc(NS(=O)(=O)c2ccc(NC(=O)CSc3nc(-c4ccccc4)cc(=O)[nH]3)cc2)n1	none
O=c1c2ccccc2nc(-c2ccco2)n1/N=C/c1ccco1	eIF4H FP inh 97, PABP polyA inh active
CN1/C(=C/c2cccc[n+]2C)Sc2ccccc21	PABP polyA inh active
Cc1ccccc1C(=O)Nc1sc(C)c(C)c1C(=O)c1ccccc1	none
CC1(C)Cc2c(sc(NC(=O)COc3cccc4ccccc34)c2C#N)C(C)(C)N1	IMP-1 inhibitor 19
CC1=NN(/C(=N\c2nnc(C)s2)Nc2ccc(C(C)(C)C)cc2)[C@H](c2ccc(C)cc2)S1	none
NC(=O)C(c1cccc(Cl)c1)c1ncc(C(F)(F)F)cc1Cl (stereo not drawn)	none
Cc1nn(-c2ccccc2)c(/N=C/c2ccccc2O)c1-c1ccccc1	none
Oc1ccc(/C=N/Nc2cc(N3CCCC3)nc(N3CCCC3)n2)cc1	PABP polyA inh inconclusive, MLLE-PAM2 inh 70

Screens deposited in PubChem by several laboratories.
